Measured values taken from ChEMBL document CHEMBL1124727, “Neuronal mapping of the heart with 6-[18F]fluorometaraminol” (1990).

Assays:
Canis familiaris [1] = experiment: Tissue concentration in dog spleen 24 hr after iv administration; assay type: functional, Canis lupus familiaris
In short: (§1)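 Dogs (one to three per time point) received bolus cephalic vein injection of 92–100 μCi ³H tracer in 2.0 mL sterile acetate buffer pH 4.5; sacrificed 30 min or 24 h later by iv sodium pentobarbital. Duplicate organ samples oxidized and liquid-scintillation counted with background/efficiency correction; % kg dose/g ± SEM; heart ratio uses left ventricle/blood.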

Canis familiaris [2] = experiment: Tissue concentration in dog lung 0.5 hr after iv administration; assay type: functional, Canis lupus familiaris; in short: as §1
Canis familiaris [3] = experiment: Tissue concentration in dog blood 24 hr after iv administration; assay type: functional, Canis lupus familiaris; in short: as §1
Canis familiaris [4] = experiment: Tissue concentration in dog heart 0.5 hr after iv administration; assay type: functional, Canis lupus familiaris; in short: as §1
Canis familiaris [5] = experiment: Tissue concentration in dog blood 0.5 hr after iv administration; assay type: functional, Canis lupus familiaris
In short: (§2)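 Dogs given ³H tracer (92–100 μCi) as iv cephalic-vein bolus in 2.0 mL sterile acetate buffer pH 4.5; 1–3 dogs per time point. Killed 30 min (or 24 h) later by iv pentobarbital; duplicate tissue samples oxidized and liquid-scintillation counted with background and efficiency correction. Expressed as % kg dose/g; ratio = left ventricle to blood.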

Canis familiaris [6] = experiment: Tissue concentration in dog heart 24 hr after iv administration; assay type: functional, Canis lupus familiaris; in short: as §1
Canis familiaris [7] = experiment: Tissue concentration in dog lung 24 hr after iv administration; assay type: functional, Canis lupus familiaris; in short: as §1
Canis familiaris [8] = experiment: (§3) Tissue concentration in dog left ventricle to blood ratio 0.5 hr after iv administration; assay type: functional, Canis lupus familiaris; in short: as §1
Canis familiaris [9] = experiment: Tissue concentration in dog left ventricle to blood ratio 24 hr after iv administration; assay type: functional, Canis lupus familiaris; in short: as §1
Canis familiaris [10] = experiment: Tissue concentration in dog liver 24 hr after iv administration; assay type: functional, Canis lupus familiaris; in short: as §1
Canis familiaris [11] = experiment: Tissue concentration in dog spleen 0.5 hr after iv administration; assay type: functional, Canis lupus familiaris; in short: as §1
Canis familiaris [12] = experiment: Tissue concentration in dog liver 0.5 hr after iv administration; assay type: functional, Canis lupus familiaris; in short: as §2
Rattus norvegicus [13] = experiment: Neuronal selectivity expressed as Concentration in right atrium after iv administration in rat, pretreated with 6-hydroxydopamine (control = 5.19+/-0.14); assay type: functional, organism-based; details: Cardiac atrium
Rattus norvegicus [14] = experiment: Neuronal selectivity expressed as Concentration in left ventricle after iv administration in rat, pretreated with 6-hydroxydopamine (control = 5.38+/-0.39); assay type: functional, organism-based; details: Heart left ventricle
Rattus norvegicus [15] = experiment: Neuronal selectivity expressed as Concentration in blood after iv administration in rat, pretreated with 6-hydroxydopamine (control = 0.062+/-0.012); assay type: functional, organism-based
Rattus norvegicus [16] = experiment: Neuronal selectivity expressed as Concentration in right ventricle after iv administration in rat, pretreated with 6-hydroxydopamine (control = 6.10+/-0.45); assay type: functional, organism-based; details: Heart right ventricle
Rattus norvegicus [17] = experiment: Neuronal selectivity expressed as Concentration in spleen after iv administration in rat, pretreated with 6-hydroxydopamine (control = 1.88+/-0.25); assay type: functional, organism-based
Rattus norvegicus [18] = experiment: Neuronal selectivity expressed as Concentration in left atrium after iv administration in rat, pretreated with 6-hydroxydopamine (control = 5.26+/-0.43); assay type: functional, organism-based; details: Cardiac atrium
Rattus norvegicus [19] = species on record: Rattus norvegicus; experiment: Percent change in thallium-201 concentration in spleen of sympathectomized rat, pretreated with 6-hydroxydopamine; assay type: functional
Rattus norvegicus [20] = species on record: Rattus norvegicus; experiment: Percente change in thallium-201 concentration in left atrium of sympathectomized rat, pretreated with 6-hydroxydopamine; assay type: functional, Cardiac atrium
In short: (§4)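 Female Sprague-Dawley rats (200–300 g) given 6-hydroxydopamine HBr 100 mg/kg ip, freshly made in saline, 5 days before tracer; controls got vehicle. Thallium-201 (23–28 μCi) iv via femoral vein; decapitated 90 min later; tissue radioactivity counted; N = 6. Value is % change in treated versus control tissue concentration.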

Rattus norvegicus [21] = species on record: Rattus norvegicus; experiment: Percent change in thallium-201 concentration in left ventricle of sympathectomized rat, pretreated with 6-hydroxydopamine; assay type: functional, Heart left ventricle
In short: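 Blood-perfusion check in rats under same 6-hydroxydopamine protocol (100 mg/kg ip, 5 days before tracer): thallium-201 23–28 μCi iv via femoral vein, decapitation 90 min later, N = 6; percent change in tissue radioactivity of treated versus control rats.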

Rattus norvegicus [22] = species on record: Rattus norvegicus; experiment: Percent change in [3H]metaraminol concentration in blood of sympathectomized rat, pretreated with 6-hydroxydopamine
Rattus norvegicus [23] = species on record: Rattus norvegicus; experiment: Percent change in [3H]metaraminol concentration in right ventricle of sympathectomized rat, pretreated with 6-hydroxydopamine
Rattus norvegicus [24] = species on record: Rattus norvegicus; experiment: Percent change in thallium-201 concentration in right atrium of sympathectomized rat, pretreated with 6-hydroxydopamine; assay type: functional, Cardiac atrium; in short: as §4
Rattus norvegicus [25] = species on record: Rattus norvegicus; experiment: Percentage change in thallium-201 in blood of sympathectomized rat, pretreated with 6-hydroxydopamine; assay type: functional; in short: as §4
Rattus norvegicus [26] = species on record: Rattus norvegicus; experiment: Percentage change in thallium-201 in right ventricle of sympathectomized rat, pretreated with 6-hydroxydopamine; assay type: functional, Heart right ventricle; in short: as §4
Rattus norvegicus [27] = species on record: Rattus norvegicus; experiment: Percentage change in thallium-201 in left ventricle of sympathectomized rat, pretreated with 6-hydroxydopamine; assay type: functional, Heart left ventricle; in short: as §4
Canis familiaris [28] = experiment: as §3; assay type: functional, Canis lupus familiaris; in short: as §2; remark: listed apart in the source
Rattus norvegicus [29] = species on record: Rattus norvegicus; experiment: Percentage change in thallium-201 in spleen of sympathectomized rat, pretreated with 6-hydroxydopamine; assay type: functional; in short: as §4

C[C@H](N)[C@H](O)c1cccc(O)c1 (stereo in doubt; form 1) [METARAMINOL]
[3H] concentration (Canis familiaris [1]): 0.5 % kg dose g-1
[3H] concentration (Canis familiaris [2]): 0.2 % kg dose g-1
[3H] concentration (Canis familiaris [3]): 0.008 % kg dose g-1
[3H] concentration (Canis familiaris [4]): 0.55 % kg dose g-1
[3H] concentration (Canis familiaris [5]): 0.03 % kg dose g-1
[3H] concentration (Canis familiaris [6]): 0.59 % kg dose g-1
[3H] concentration (Canis familiaris [7]): 0.03 % kg dose g-1
[3H] concentration (Canis familiaris [8]): 18
[3H] concentration (Canis familiaris [9]): 74
[3H] concentration (Canis familiaris [10]): 0.13 % kg dose g-1
[3H] concentration (Canis familiaris [11]): 0.81 % kg dose g-1
[3H] concentration (Canis familiaris [12]): 0.42 % kg dose g-1

C[C@H](N)[C@H](O)c1cccc(O)c1 (stereo in doubt; form 2)
Concentration (Rattus norvegicus [13]): 0.86 % dose g-1
Concentration (Rattus norvegicus [14]): 1.05 % dose g-1
Concentration (Rattus norvegicus [15]): 0.158 % dose g-1
Concentration (Rattus norvegicus [16]): 1.32 % dose g-1
Concentration (Rattus norvegicus [17]): 0.46 % dose g-1
Concentration (Rattus norvegicus [18]): 0.75 % dose g-1

C[C@H](N)[C@H](O)c1cccc(O)c1 (stereo in doubt; form 2) [METARAMINOL]
[3H] concentration (Canis familiaris [1]): 0.73 % kg dose g-1
[3H] concentration (Canis familiaris [2]): 0.13 % kg dose g-1
[3H] concentration (Canis familiaris [3]): 0.009 % kg dose g-1
Change (Rattus norvegicus [19]): -76%
Change (Rattus norvegicus [20]): -86%
Change (Rattus norvegicus [21]): -86%
[3H] concentration (Canis familiaris [4]): 0.72 % kg dose g-1
[3H] concentration (Canis familiaris [6]): 0.51 % kg dose g-1
[3H] concentration (Canis familiaris [7]): 0.05 % kg dose g-1
[3H] concentration (Canis familiaris [8]): 24
Change (Rattus norvegicus [22]): 155%
[3H] concentration (Canis familiaris [9]): 57
[3H] concentration (Canis familiaris [10]): 0.17 % kg dose g-1
Change (Rattus norvegicus [23]): -80%
Change (Rattus norvegicus [24]): -83%
[3H] concentration (Canis familiaris [11]): 0.88 % kg dose g-1

[3H][C@](O)(CN)c1ccc(O)c(O)c1 [[3H]NOREPINEPHRINE]
[3H] concentration (Canis familiaris [1]): 0.52 % kg dose g-1
[3H] concentration (Canis familiaris [2]): 0.18 % kg dose g-1
[3H] concentration (Canis familiaris [3]): 0.017 % kg dose g-1
Change (Rattus norvegicus [25]): -20%
Change (Rattus norvegicus [20]): -92%
[3H] concentration (Canis familiaris [4]): 0.74 % kg dose g-1
[3H] concentration (Canis familiaris [5]): 0.04 % kg dose g-1
[3H] concentration (Canis familiaris [6]): 0.16 % kg dose g-1
Change (Rattus norvegicus [26]): -92%
[3H] concentration (Canis familiaris [7]): 0.03 % kg dose g-1
Change (Rattus norvegicus [27]): -85%
[3H] concentration (Canis familiaris [28]): 19
[3H] concentration (Canis familiaris [9]): 9
[3H] concentration (Canis familiaris [10]): 0.09 % kg dose g-1
Change (Rattus norvegicus [24]): -94%
Change (Rattus norvegicus [29]): -71%
[3H] concentration (Canis familiaris [11]): 0.81 % kg dose g-1
[3H] concentration (Canis familiaris [12]): 0.27 % kg dose g-1
